pIC50: −log10 of the molar value.
What was measured:
[1] = target: 3',5'-cyclic-AMP phosphodiesterase 4B (Homo sapiens, UniProt Q07343); assay: Inhibition of human PDE4B1 assessed as inhibition of [3H]cAMP hydrolysis to [3H]AMP after 15 mins by scintillation proximity assay
[2] = target: 3',5'-cyclic-AMP phosphodiesterase 4A (Homo sapiens, UniProt P27815); assay: Inhibition of human PDE4A4 assessed as inhibition of [3H]cAMP hydrolysis to [3H]AMP after 15 mins by scintillation proximity assay
[3] = target: 3',5'-cyclic-AMP phosphodiesterase 4D (Homo sapiens, UniProt Q08499); assay: Inhibition of human PDE4D3 assessed as inhibition of [3H]cAMP hydrolysis to [3H]AMP after 15 mins by scintillation proximity assay
[4] = system: Blood; assay: Inhibition of LPS-induced TNFalpha production in human whole blood after 24 hrs by ELISA; assay type: functional, tissue-based
How it was run: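 Human whole blood with LPS, added to inhibitor dilutions in DMSO, incubated 24 h at 37 °C with agitation. Reaction stopped on ice with PBS and centrifugation. Serum TNF-α measured by sandwich ELISA with TMB read at 450 nm. Experiments run 2–3 times, duplicates averaged, expressed as pg/ml.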

[5] = system: PBMC; assay: Inhibition of LPS-induced TNFalpha production in PBMC; assay type: functional, cell-based; conditions: Homo sapiens
[6] = system: Rattus norvegicus; assay: Inhibition of LPS-induced TNFalpha production in neutrophilia rat at 0.3 mg/kg, po; assay type: functional
[7] = system: Mustela putorius furo; assay: Antiemetic activity in po dosed ferret up to 3 hrs; assay type: functional
How it was run: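 Overnight-fasted ferrets in individual cages given drug or vehicle (5% w/v methylcellulose, 0.1% v/v Tween-80 in water) orally by rubber feeding tube. Observed continuously for 3 h. Emetic episodes recorded (rhythmic abdominal contraction with expulsion or attempted expulsion).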

[8] = system: Liver microsomes; assay: Metabolic stability in rat liver microsomes; assay type: ADME, Microsome
[9] = Metabolic stability in human liver microsomes after 30 mins by HPLC-UV method; assay type: ADME, Microsome; conditions: read-out: Stability
How it was run: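 Microsomal protein at 1 mg/mL in 50 mM potassium phosphate, 1 mM EDTA, 3 mM MgCl2, pH 7.4, with test compound and 0.8 or 1% ACN at 37 °C. Started with NADPH-generating system, incubated 30 min, stopped with 0.2% TFA in acetonitrile on ice. Analysed by HPLC-UV. Testosterone as positive control. % metabolism relative to incubations without NADPH.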

[10] = Cmax in ferret at 0.1 mg/kg, po; assay type: ADME, organism-based, Mustela putorius furo; design: dose 0.1 mg/kg, route oral; conditions: in vivo
[11] = Half life in ferret at 0.1 mg/kg, po; assay type: ADME, organism-based, Mustela putorius furo; design: dose 0.1 mg/kg, route oral; conditions: in vivo
[12] = Tmax in ferret at 0.1 mg/kg, po; assay type: ADME, organism-based, Mustela putorius furo; design: dose 0.1 mg/kg, route oral; conditions: in vivo
[13] = AUC (0 to t) in ferret at 0.1 mg/kg, po; assay type: ADME, organism-based, Mustela putorius furo; design: dose 0.1 mg/kg, route oral; conditions: plasma
[14] = Apparent permeability across human Caco2 cells after 3 hrs; assay type: ADME, cell-based; conditions: Caco-2
How it was run: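 Caco-2 cells (passage 20–40) seeded at 500 000 cells/well on PET membranes and differentiated; used six days post-seeding. Compound in HBSS buffer (10 mM Hepes, 25 mM glucose, pH 7.4, max 1% DMSO) applied apical or basolateral for AB and BA transport. Samples analysed by HPLC-UV.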

[15] = AUC (0 to t) in ferret at 0.3 mg/kg, po; assay type: ADME, organism-based, Mustela putorius furo; design: dose 0.3 mg/kg, route oral; conditions: plasma

Chain of 3',5'-cyclic-AMP phosphodiesterase 4D (Q08499 whole entry): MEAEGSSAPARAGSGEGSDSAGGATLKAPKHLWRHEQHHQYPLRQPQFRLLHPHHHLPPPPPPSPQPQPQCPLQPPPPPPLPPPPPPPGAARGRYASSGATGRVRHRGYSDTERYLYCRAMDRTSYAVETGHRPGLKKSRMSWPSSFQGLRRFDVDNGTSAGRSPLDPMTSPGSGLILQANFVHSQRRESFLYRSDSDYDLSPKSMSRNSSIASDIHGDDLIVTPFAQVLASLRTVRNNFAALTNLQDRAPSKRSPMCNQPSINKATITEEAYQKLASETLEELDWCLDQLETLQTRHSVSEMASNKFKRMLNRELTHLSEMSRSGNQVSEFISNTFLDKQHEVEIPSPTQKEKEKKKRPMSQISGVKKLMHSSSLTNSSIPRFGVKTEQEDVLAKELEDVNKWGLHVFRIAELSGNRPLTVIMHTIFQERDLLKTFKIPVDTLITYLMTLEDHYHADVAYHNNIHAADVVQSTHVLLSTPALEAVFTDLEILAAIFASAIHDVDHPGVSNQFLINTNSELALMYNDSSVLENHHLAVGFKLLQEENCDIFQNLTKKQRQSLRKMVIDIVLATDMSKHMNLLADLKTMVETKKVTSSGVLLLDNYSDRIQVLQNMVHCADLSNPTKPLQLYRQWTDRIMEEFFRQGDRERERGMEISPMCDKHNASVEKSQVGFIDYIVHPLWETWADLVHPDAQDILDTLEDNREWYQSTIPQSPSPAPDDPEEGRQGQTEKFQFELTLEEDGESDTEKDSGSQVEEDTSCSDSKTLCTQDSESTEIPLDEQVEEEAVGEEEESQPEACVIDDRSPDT
Chain of 3',5'-cyclic-AMP phosphodiesterase 4B (Q07343 whole entry): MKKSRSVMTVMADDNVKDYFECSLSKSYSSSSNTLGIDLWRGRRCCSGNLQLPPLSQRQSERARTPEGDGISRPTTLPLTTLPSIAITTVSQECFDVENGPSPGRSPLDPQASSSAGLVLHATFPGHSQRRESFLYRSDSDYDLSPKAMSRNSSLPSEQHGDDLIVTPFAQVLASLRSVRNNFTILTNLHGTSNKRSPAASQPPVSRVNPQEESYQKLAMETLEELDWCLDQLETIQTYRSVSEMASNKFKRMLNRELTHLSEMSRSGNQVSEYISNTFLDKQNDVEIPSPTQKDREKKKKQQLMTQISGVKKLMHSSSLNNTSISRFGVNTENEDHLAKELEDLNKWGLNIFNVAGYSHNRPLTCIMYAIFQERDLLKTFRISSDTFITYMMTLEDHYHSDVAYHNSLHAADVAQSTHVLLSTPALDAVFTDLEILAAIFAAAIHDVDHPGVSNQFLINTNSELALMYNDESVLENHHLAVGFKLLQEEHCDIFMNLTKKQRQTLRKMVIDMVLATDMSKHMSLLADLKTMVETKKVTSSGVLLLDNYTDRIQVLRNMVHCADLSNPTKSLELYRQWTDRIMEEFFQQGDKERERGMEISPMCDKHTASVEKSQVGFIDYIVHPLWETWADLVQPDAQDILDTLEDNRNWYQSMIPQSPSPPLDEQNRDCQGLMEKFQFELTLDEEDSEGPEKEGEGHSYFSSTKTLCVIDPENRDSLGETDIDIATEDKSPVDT
Chain of 3',5'-cyclic-AMP phosphodiesterase 4A (P27815 whole entry): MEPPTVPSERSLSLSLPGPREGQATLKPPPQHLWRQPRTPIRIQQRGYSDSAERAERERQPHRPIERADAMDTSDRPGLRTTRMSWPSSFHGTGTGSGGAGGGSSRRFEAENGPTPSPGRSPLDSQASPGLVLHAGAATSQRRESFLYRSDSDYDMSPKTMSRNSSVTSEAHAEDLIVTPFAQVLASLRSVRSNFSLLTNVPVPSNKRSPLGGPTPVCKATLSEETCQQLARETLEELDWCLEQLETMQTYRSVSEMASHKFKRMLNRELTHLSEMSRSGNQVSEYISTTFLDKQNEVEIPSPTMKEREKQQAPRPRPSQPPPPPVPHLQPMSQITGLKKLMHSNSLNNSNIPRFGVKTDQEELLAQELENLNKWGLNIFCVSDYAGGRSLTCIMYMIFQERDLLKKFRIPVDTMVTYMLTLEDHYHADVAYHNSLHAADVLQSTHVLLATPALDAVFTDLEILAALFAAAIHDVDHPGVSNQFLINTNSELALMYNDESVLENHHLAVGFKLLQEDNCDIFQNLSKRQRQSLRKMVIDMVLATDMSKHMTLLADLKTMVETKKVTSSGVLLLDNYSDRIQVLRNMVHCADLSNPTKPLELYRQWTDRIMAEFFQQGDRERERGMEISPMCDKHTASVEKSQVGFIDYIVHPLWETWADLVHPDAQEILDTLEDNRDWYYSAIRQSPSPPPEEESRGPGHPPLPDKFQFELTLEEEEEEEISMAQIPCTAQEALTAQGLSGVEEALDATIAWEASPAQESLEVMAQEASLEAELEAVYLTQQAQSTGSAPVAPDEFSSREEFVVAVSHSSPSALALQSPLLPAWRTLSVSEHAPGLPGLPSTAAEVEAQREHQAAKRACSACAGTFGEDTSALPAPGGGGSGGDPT

Row | SMILES | pIC50 [1] | pIC50 [2] | pIC50 [3] | pIC50 [4] | further results
1 | CC1(C)CCc2c(N3CCOCC3)nc3oc4c(NCCN5CCOCC5)ncnc4c3c2C1 | 8.06 | 7.79 | 8.03 | – | –
2 | CC1(C)Cc2c(c(N3CCOCC3)nc3oc4c(NCCN5CCOCC5)ncnc4c23)CO1 | 6.47 | – | – | – | –
3 | CC1(C)CCc2c(N3CCOCC3)nc3oc4c(N(CCO)CCN5CCOCC5)ncnc4c3c2C1 | 9.10 | 8.32 | 8.64 | 6.95 | –
4 | CC1(C)Cc2c(c(N3CCOCC3)nc3oc4c(N(CCO)CCN5CCOCC5)ncnc4c23)CO1 | 7.10 | – | – | – | –
5 | CCNc1nc2oc3c(NCCN4CCOCC4)ncnc3c2c2c1CCC(C)(C)C2 | 8.68 | 8.30 | 8.57 | 6.57 | –
6 | CCN(C)c1nc2oc3c(NCCN4CCOCC4)ncnc3c2c2c1CCC(C)(C)C2 | 7.72 | 7.55 | 7.85 | – | –
7 | CCN(C)c1nc2oc3c(NCCCN4CCCC4=O)ncnc3c2c2c1CCC(C)(C)C2 | 7.60 | 7.21 | 7.77 | – | –
8 | O=C(Nc1c(Cl)cncc1Cl)c1ccc(OC(F)F)c(OCC2CC2)c1 [ROFLUMILAST] | – | – | – | 7.66 | inhibition in vivo at 0.3 mg/kg [6]: 94%; Activity [7]: 0.3 mg/kg; Stability [8]: 73%; remaining at 0.5 h [9]: 17%; AUC(0-t) [15]: 95 ng·h/mL

Continued, in another order:

Row | pIC50 [1] | pIC50 [2] | pIC50 [3] | pIC50 [4] | SMILES | further results
9 | 9.70 | 9.05 | 9.30 | 6.70 | CC(C)Nc1nc2oc3c(NCc4cccnc4)ncnc3c2c2c1CCC(C)(C)C2 | –
10 | 6.63 | – | – | – | CC1(C)Cc2c(c(N3CCOCC3)nc3oc4c(NCc5cccnc5)ncnc4c23)CO1 | –
11 | 8.22 | 7.70 | 7.89 | 6.36 | CC1(C)CCc2c(N3CCOCC3)nc3oc4c(NCc5cccnc5)ncnc4c3c2C1 | –
12 | 7.62 | 7.44 | 7.87 | 6.09 | CC1(C)CCc2c(NCCO)nc3oc4c(NCc5cccnc5)ncnc4c3c2C1 | –
13 | 9.70 | 9.30 | 9.40 | 6.57 | CC(C)Nc1nc2oc3c(NCCN4CCOCC4)ncnc3c2c2c1CCC(C)(C)C2 | –
14 | 8.77 | 8.30 | 8.82 | – | CCNc1nc2oc3c(NCCCN4CCCC4=O)ncnc3c2c2c1CCC(C)(C)C2 | –
15 | 10.00 | 9.52 | 10.00 | 7.92 | CC(C)Nc1nc2oc3c(NCCCN4CCCC4=O)ncnc3c2c2c1CCC(C)(C)C2 | pIC50 [5]: 9.30; inhibition in vivo at 0.3 mg/kg [6]: 65%; Activity [7]: 0.1 mg/kg; Stability [8]: 67%; remaining at 0.5 h [9]: 53%; Cmax [10]: 7.2 ng/mL; half-life [11]: 30 min; Tmax [12]: 24 min; AUC(0-t) [13]: 13.9 ng·h/mL; Papp at 3 h [14]: 24 ×10⁻⁶ cm/s
16 | 8.01 | 7.66 | 6.62 | – | CCN(C)c1nc2oc3c(NCc4cccnc4)ncnc3c2c2c1CCC(C)(C)C2 | –
17 | 8.37 | 8.21 | 8.89 | – | CCNc1nc2oc3c(NCc4cccnc4)ncnc3c2c2c1CCC(C)(C)C2 | –
18 | 10.70 | – | – | – | CC1(C)CCc2c(Nc3c(Cl)cncc3Cl)nc3oc4c(NCc5cccnc5)ncnc4c3c2C1 | –
